PMC7004075 (Clinical Pharmacology in Drug Development, 2019)

Experiments:
[1] = system: endogenous glucose production, nonhepatic glucose uptake; conditions: peripheral administration at 1.8 pmol/kg/min, preclinical; cited from earlier work
[2] = system: plasma glucose in patients with T2DM; experiment: Plasma glucose pharmacodynamics, Cohort 1; format: in vivo, human
[3] = system: plasma glucose in patients with T2DM; experiment: Plasma glucose pharmacodynamics, Cohort 2; format: in vivo, human
In short: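 Dosing was before each of 2 ADA meals set 4, 5 or 6 h apart and eaten within 30 min. Blood was taken predose and 10–180 min postdose. Baseline-adjusted glucose AUC0‑180min and Cmin were analysed by a mixed-effects model (sequence, period, treatment; patient-within-sequence random).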

[4] = Plasma insulin tregopil pharmacokinetics, Cohort 2; format: in vivo, human; conditions: for plasma insulin tregopil Cmax, mean ± SD / plasma insulin tregopil AUC0-180min, mean ± SD: 30 mg oral
[5] = system: patients with T2DM; experiment: Safety and tolerability; format: in vivo, human; conditions: for overall safety and tolerability: patients with T2DM, different dosing conditions
[6] = Cohort 2, 5-hour between-meal interval, afternoon dose
[7] = Cohort 2, 5-hour between-meal interval, morning dose

## human insulin: human insulin infused into portal vein or peripherally in preclinical studies
[1]
  increase in plasma insulin levels in the peripheral artery: 2 fold

## insulin tregopil: PEGylated recombinant human insulin with a single methoxy-triethylene-glycol-propionyl unit on the Lys-β29-amino group; oral tablets
[2]; Cohort 1, 10 minute premeal group (placebo 55%)
  2-hour postprandial glucose (PPG), higher than the premeal levels: 36%
[2]; Cohort 1, 20 minute premeal group (placebo 55%)
  2-hour postprandial glucose (PPG), higher than the premeal levels: 55%
[2]; Cohort 1, 30 minute premeal group (placebo 55%)
  2-hour postprandial glucose (PPG), higher than the premeal levels: 77%
[2]; oral, patients with T2DM
  duration of glucose-lowering action: approximately 2 hours
[3]; Cohort 2, insulin tregopil groups (placebo 9.16%)
  intrasubject variability for the baseline-adjusted PD response Cmin: 11.61%
[3]; Cohort 2, insulin tregopil groups (placebo 9.17%)
  intrasubject variability for the baseline-adjusted PD response AUC0-180mins: 8.41%
[4]; Cohort 2
  intersubject variability of plasma insulin tregopil AUC0-180mins: 144.0%
  intersubject variability of plasma insulin tregopil Cmax: 124.7%
  intrasubject variability of plasma insulin tregopil Cmax: 64.7%
[4]; Cohort 2, 4-hour between-meal interval, afternoon dose
  plasma insulin tregopil Cmax, mean ± SD: 6760 ± 7680 µg/mL
[4]; Cohort 2, 4-hour between-meal interval, morning dose
  plasma insulin tregopil Cmax, mean ± SD: 11330 ± 9870 µg/mL
[4]; [6]
  plasma insulin tregopil AUC0-180min, mean ± SD: 209.27 ± 186.61 mg·min/mL
  plasma insulin tregopil Cmax, mean ± SD: 7139 ± 5691 µg/mL
[4]; [7]
  plasma insulin tregopil AUC0-180min, mean ± SD: 320.60 ± 196.340 mg·min/mL
  plasma insulin tregopil Cmax, mean ± SD: 10140 ± 5310 µg/mL
[4]; Cohort 2, 6-hour between-meal interval, morning dose (first value)
  plasma insulin tregopil Cmax, mean ± SD: 11320 ± 8730 µg/mL
[5]; Cohort 1
  events of hypoglycemia: 4 events
[5]; Cohort 1, 30 minute premeal dosing time group
  events of hypoglycemia: 3 events
[5]; Cohort 2, all in the afternoon
  events of hypoglycemia: 5 events
[5]; all cohorts
  events of hypoglycemia: 43 events
  hypoglycemic events mild in severity: 83.7%
  patient discontinuations from the study due to AEs: no patient discontinuations
[5]; generally
  duration of hypoglycemic symptoms: approximately 30 minutes
[5]
  overall safety and tolerability: safe and well tolerated
[5]; listed as Insulin tregopil
  overall safety and tolerability: well tolerated
